Measurements reported in ChEMBL document CHEMBL3608246, “Novel benzidine and diaminofluorene prolinamide derivatives as potent hepatitis C virus NS5A inhibitors” (Eur J Med Chem, 2015).
Active and inactive are the calls of the source. No cut-off for these calls is given here.

What was measured:
Hepatitis C virus [1] = test: Antiviral activity against HCV genotype 2a JFH5a infected in human Huh7.5.1 cells transfected with JFH5a-Rluc-ad34 assessed as reduction in virus proliferation by luciferase reporter gene assay; assay type: functional, cell-based, Hepacivirus hominis, Huh-7
Hepatitis C virus [2] = test: Antiviral activity against HCV genotype 1b NK/R2AN infected in human Huh7.5.1 cells assessed as reduction in virus replication by luciferase reporter gene assay; assay type: functional, organism-based, Hepacivirus hominis, subtype 1b NK/R2AN, Huh-7
[3] = Cytotoxicity against human Huh7.5.1 cells; assay type: cell-based, Huh-7
hERG (KCNH2) = hERG (KCNH2) (Homo sapiens, UniProt Q12809); test: Inhibition of human ERG at 10 uM by fluorescence polarization assay based ligand binding assay
Chain of hERG (KCNH2) (Q12809 whole entry): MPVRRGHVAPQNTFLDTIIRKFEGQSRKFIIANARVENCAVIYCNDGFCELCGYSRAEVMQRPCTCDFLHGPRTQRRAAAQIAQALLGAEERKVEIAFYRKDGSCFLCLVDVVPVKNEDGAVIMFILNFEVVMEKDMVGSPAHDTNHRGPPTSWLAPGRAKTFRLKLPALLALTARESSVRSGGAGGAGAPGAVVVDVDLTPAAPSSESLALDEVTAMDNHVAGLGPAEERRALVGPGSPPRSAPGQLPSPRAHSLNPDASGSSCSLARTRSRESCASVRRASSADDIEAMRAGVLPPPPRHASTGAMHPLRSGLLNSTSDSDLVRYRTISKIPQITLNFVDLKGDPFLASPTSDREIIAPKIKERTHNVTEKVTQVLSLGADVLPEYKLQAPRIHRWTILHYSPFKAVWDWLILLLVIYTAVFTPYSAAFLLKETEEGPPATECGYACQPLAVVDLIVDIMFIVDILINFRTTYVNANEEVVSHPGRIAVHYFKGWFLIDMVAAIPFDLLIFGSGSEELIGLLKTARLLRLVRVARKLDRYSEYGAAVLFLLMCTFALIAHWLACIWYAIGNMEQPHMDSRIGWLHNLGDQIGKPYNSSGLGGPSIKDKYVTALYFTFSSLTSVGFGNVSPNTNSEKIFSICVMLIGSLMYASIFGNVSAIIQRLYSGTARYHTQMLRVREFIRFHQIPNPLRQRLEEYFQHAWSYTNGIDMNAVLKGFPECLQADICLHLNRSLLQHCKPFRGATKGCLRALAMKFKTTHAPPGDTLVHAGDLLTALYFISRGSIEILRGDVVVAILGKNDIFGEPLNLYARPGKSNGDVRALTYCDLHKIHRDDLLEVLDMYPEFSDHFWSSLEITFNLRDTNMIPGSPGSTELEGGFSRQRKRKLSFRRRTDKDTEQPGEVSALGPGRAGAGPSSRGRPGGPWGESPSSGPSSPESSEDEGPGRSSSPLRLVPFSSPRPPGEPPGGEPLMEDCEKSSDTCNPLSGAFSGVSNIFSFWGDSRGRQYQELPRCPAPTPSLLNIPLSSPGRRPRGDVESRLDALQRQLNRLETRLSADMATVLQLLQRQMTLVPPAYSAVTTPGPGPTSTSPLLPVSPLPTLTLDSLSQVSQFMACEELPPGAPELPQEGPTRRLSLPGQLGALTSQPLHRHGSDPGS

[4] = Stability in rat plasma assessed as compound remaining t 100 uM after 0.5 hrs by LC-MS/MS method; assay type: ADME, cell-free; settings: read-out: Stability
How it was run: (§1)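 Rat plasma pre-warmed 5 min at 37 °C, mixed with test compound from 100 µM stock (3 into 297 parts), incubated at 37 °C; sampled at 0, 15, 30, 60, 120 min, acetonitrile-precipitated, centrifuged 10 min, supernatant analysed by LC-MS/MS.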

[5] = Stability in rat plasma assessed as compound remaining at 100 uM after 1 hr by LC-MS/MS method; assay type: ADME, cell-free; settings: read-out: Stability; how it was run: as §1
[6] = Stability in rat plasma assessed as compound remaining at 100 uM after 2 hrs by LC-MS/MS method; assay type: ADME, cell-free; settings: read-out: Stability; how it was run: as §1
[7] = Stability in human liver microsomes assessed as compound remaining at 1 uM after 0.5 hrs by LC-MS/MS method; assay type: ADME; settings: read-out: Stability
How it was run: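 Pooled human liver microsomal fraction with β-NADPH, compound at 1 µM, incubated over 30 min; remaining compound in supernatant quantified by LC-MS/MS.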

Cytochrome P450 1A2 = target: T1, Cytochrome P450 1A2 (Homo sapiens, UniProt P05177); test: Inhibition of human CYP1A2 by luminometry; assay type: ADME
T1 sequence (P05177 whole entry): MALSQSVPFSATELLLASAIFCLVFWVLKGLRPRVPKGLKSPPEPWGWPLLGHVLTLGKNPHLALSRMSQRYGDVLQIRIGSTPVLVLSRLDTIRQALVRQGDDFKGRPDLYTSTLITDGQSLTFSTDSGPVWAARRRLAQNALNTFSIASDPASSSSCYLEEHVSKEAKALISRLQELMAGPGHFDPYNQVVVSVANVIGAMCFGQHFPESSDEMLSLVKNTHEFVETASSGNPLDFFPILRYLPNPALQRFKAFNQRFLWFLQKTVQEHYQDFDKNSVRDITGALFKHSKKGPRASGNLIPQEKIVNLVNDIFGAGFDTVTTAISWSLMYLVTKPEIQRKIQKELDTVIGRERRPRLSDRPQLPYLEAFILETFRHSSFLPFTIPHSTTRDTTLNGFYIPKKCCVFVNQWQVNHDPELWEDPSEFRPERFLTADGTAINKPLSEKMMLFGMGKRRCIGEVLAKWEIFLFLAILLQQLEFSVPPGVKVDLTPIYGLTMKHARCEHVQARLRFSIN
How it was run: (§2)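 Human CYP1A2, 2C9, 2C19, 2D6 and 3A4 inhibition by P450-Glo luminescent assay per kit protocol; compounds at 100, 50, 10, 5, 1, 0.1 and 0.01 µM; luminometer read-out.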

Cytochrome P450 2C9 = Cytochrome P450 2C9 (Homo sapiens, UniProt P11712); test: Inhibition of human CYP2C9 by luminometry; assay type: ADME; how it was run: as §2
Chain of Cytochrome P450 2C9 (P11712 whole entry): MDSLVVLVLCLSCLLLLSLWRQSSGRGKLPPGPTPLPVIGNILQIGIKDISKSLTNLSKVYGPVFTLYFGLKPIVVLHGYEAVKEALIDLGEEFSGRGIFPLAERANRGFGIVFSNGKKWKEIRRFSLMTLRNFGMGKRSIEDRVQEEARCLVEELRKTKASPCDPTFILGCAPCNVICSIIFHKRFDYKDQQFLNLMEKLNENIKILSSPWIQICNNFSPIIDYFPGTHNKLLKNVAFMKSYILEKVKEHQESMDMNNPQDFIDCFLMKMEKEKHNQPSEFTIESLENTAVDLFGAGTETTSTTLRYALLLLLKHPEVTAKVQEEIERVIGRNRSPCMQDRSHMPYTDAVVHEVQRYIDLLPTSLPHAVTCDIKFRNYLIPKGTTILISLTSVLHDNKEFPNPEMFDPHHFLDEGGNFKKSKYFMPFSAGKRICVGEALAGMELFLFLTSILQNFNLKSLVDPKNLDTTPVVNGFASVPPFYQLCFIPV

Cytochrome P450 2D6 = Cytochrome P450 2D6 (Homo sapiens, UniProt P10635); test: Inhibition of human CYP2D6 by luminometry; assay type: ADME; how it was run: as §2
Chain of Cytochrome P450 2D6 (P10635 whole entry): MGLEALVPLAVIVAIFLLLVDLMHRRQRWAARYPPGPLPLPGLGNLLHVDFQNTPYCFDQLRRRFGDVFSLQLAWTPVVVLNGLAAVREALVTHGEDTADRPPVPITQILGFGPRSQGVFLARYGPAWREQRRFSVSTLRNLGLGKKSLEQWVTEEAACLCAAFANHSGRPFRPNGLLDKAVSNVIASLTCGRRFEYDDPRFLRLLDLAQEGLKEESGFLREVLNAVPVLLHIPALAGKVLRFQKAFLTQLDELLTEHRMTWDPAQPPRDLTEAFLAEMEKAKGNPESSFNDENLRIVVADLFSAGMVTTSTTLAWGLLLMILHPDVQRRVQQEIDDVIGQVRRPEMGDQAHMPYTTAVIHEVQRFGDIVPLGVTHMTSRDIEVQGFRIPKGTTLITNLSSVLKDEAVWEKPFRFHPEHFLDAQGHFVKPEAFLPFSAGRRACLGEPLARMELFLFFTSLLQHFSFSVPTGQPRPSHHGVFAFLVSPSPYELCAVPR

Cytochrome P450 2C19 = Cytochrome P450 2C19 (Homo sapiens, UniProt P33261); test: Inhibition of human CYP2C19 by luminometry; assay type: ADME; how it was run: as §2
Chain of Cytochrome P450 2C19 (P33261 whole entry): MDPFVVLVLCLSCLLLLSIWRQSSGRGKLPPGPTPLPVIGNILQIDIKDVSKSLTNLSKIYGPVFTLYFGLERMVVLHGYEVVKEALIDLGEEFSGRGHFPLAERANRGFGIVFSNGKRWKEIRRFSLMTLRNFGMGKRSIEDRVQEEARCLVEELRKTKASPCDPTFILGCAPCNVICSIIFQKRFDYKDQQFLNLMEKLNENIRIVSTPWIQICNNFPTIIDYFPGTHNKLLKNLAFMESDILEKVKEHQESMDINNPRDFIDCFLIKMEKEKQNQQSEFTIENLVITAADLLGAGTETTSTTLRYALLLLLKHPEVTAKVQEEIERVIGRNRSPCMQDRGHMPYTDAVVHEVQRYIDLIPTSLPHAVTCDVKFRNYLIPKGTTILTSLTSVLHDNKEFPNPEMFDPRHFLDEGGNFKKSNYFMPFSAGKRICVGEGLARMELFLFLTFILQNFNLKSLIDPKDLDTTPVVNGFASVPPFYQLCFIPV

Cytochrome P450 3A4 = Cytochrome P450 3A4 (Homo sapiens, UniProt P08684); test: Inhibition of human CYP3A4 by luminometry; assay type: ADME; how it was run: as §2
Chain of Cytochrome P450 3A4 (P08684 whole entry): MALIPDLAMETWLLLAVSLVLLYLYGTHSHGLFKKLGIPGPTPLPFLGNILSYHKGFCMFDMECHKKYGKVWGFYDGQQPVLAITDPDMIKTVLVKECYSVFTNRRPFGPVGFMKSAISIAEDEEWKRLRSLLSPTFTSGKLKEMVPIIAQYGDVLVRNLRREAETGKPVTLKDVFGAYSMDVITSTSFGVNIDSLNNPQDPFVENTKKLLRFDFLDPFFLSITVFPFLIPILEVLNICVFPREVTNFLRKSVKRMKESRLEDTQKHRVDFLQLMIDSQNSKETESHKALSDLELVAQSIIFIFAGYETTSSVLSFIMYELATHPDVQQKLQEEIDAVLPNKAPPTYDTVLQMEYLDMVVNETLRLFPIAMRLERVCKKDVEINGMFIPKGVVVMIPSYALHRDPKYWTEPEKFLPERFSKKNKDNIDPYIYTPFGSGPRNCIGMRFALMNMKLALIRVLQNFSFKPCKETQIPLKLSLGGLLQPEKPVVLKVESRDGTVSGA

[8] = Half life in Sprague-Dawley rat at 10 mg/kg, po by LC/MS/MS method; assay type: ADME, organism-based; settings: in vivo
How it was run: (§3)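 Sprague-Dawley rats, 2 male and 1 female per compound per route, parallel design. Vehicle 5% DMSO, 10% solutol, 85% HPBCD; IV 5 mg/kg bolus via tail vein, oral 10 mg/kg. Blood into K2-EDTA tubes at several time points, centrifuged, plasma analysed by LC/MS/MS; non-compartmental analysis.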

[9] = Oral bioavailability in Sprague-Dawley rat at 10 mg/kg by LC/MS/MS method; assay type: ADME, organism-based; settings: in vivo; how it was run: as §3
[10] = Half life in Sprague-Dawley rat at 5 mg/kg, iv by LC/MS/MS method; assay type: ADME, organism-based; settings: in vivo; how it was run: as §3
Hepatitis C virus [11] = test: Antiviral activity against HCV genotype 1b NK/R2AN infected in human Huh7.5.1 cells assessed as reduction in virus replication in presence of 123 nM NS5B polymerase inhibitor sofosbuvir by luciferase reporter gene assay; assay type: functional, organism-based; settings: Hepacivirus hominis; subtype 1b NK/R2AN; Huh-7
Hepatitis C virus [12] = test: Antiviral activity against HCV genotype 1b NK/R2AN infected in human Huh7.5.1 cells expressing NS5A L31V mutant assessed as reduction in virus replication at 100 pM to 1 uM by luciferase reporter gene assay; assay type: functional, organism-based; settings: Hepacivirus hominis, subtype 1b NK/R2AN, Huh-7
How it was run: (§4)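 Daclatasvir-resistant NS5A mutant RNAs were transcribed in vitro and electroporated into Huh7.5.1 cells grown in 12-well plates. At 4 h post-transfection, medium was replaced with DMEM containing serially diluted compounds. Cells were harvested 3 days later and Renilla luciferase activity was measured and normalized to mock-treated cells.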

Hepatitis C virus [13] = test: Antiviral activity against HCV genotype 1b NK/R2AN infected in human Huh7.5.1 cells expressing NS5A Y93H mutant assessed as reduction in virus replication at 100 pM to 1 uM by luciferase reporter gene assay; assay type: functional, organism-based; settings: Hepacivirus hominis, subtype 1b NK/R2AN, Huh-7; how it was run: as §4
Salmonella typhimurium = test: Genotoxicity in Salmonella typhimurium TA98 assessed as induction of revertant colonies at 1 ug/plate in absence of S9 mix by Ames test relative untreated control; assay type: toxicity, organism-based; settings: salmonella enterica subsp. enterica serovar typhimurium
[14] = Hepatitis C virus, genotype 2a JFH5a, Huh-7
[15] = Hepatitis C virus, subtype 1b NK/R2AN, Huh-7

Compound COC(=O)N[C@@H](C(=O)N1CCC[C@@H]1C(=O)Nc1ccc(-c2ccc(NC(=O)[C@H]3CCCN3C(=O)[C@H](NC(=O)OC)c3ccccc3)cc2)cc1)c1ccccc1 has an EC50 (Hepatitis C virus [1]; [14]) of 1770 nM, an EC50 (Hepatitis C virus [2]; [15]) of 83 nM and a CC50 [3] greater than 25000 nM.

In the case of COC(=O)N[C@@H](C(=O)N1CCC[C@@]1(C)C(=O)Nc1ccc(-c2ccc(NC(=O)[C@]3(C)CCCN3C(=O)[C@H](NC(=O)OC)c3ccccc3)cc2)cc1)c1ccccc1, the EC50 (Hepatitis C virus [1]; [14]) is reported as 3.3 nM, the EC50 (Hepatitis C virus [2]; [15]) is reported as 2.2 nM and the CC50 [3] is reported as greater than 25000 nM.

For COC(=O)N[C@@H](C(=O)N1CCCC[C@H]1C(=O)Nc1ccc(-c2ccc(NC(=O)[C@@H]3CCCCN3C(=O)[C@H](NC(=O)OC)c3ccccc3)cc2)cc1)c1ccccc1, the EC50 (Hepatitis C virus [1]; [14]) was 180 nM, the EC50 (Hepatitis C virus [2]; [15]) was 2.1 nM and the CC50 [3] was greater than 25000 nM.

COC(=O)N[C@@H](C(=O)N1CCCC[C@@H]1C(=O)Nc1ccc(-c2ccc(NC(=O)[C@H]3CCCCN3C(=O)[C@H](NC(=O)OC)c3ccccc3)cc2)cc1)c1ccccc1 gave an EC50 (Hepatitis C virus [1]; [14]) of 419 nM, an EC50 (Hepatitis C virus [2]; [15]) of 370 nM and a CC50 [3] greater than 25000 nM.

Work on COC(=O)N[C@@H](C(=O)N1CCC[C@H]1C(=O)Nc1ccc(-c2ccc(NC(=O)[C@@H]3CCCN3C(=O)[C@H](NC(=O)OC)c3ccccc3)cc2C(F)(F)F)c(C(F)(F)F)c1)c1ccccc1 (stereo in doubt; form 1) [listing 1 of 2 here] yielded an EC50 (Hepatitis C virus [1]; huh-7) of 0.025 nM, an EC50 (Hepatitis C virus [2]; huh-7) of 0.0025 nM and an inhibition at 10 µM (hERG (KCNH2)) of 7.98%. The remaining at 0.5 h, 100 µM [4] was 93%, the remaining at 1 h, 100 µM [5] was 99% and the remaining at 2 h, 100 µM [6] was 99%. The remaining at 0.5 h, 1 µM [7] was 79%, the EC50 (Cytochrome P450 1A2) was 78800 nM and the EC50 (Cytochrome P450 2C9) was 660 nM. For the same compound, the EC50 (Cytochrome P450 2D6) was greater than 100000 nM, the EC50 (Cytochrome P450 2C19) was 4640 nM and the EC50 (Cytochrome P450 3A4) was 4640 nM. It also gave a half-life [8] of 3.8 h, a bioavailability [9] of 11.7% and a half-life [10] of 2.9 h.

With COC(=O)N[C@@H](C(=O)N1CCC[C@H]1C(=O)Nc1ccc(-c2ccc(NC(=O)[C@@H]3CCCN3C(=O)[C@H](NC(=O)OC)c3ccccc3)cc2Br)c(Br)c1)c1ccccc1 the EC50 (Hepatitis C virus [1]; [14]) was 0.01 nM, the EC50 (Hepatitis C virus [2]; [15]) was 0.007 nM and the CC50 [3] was greater than 25000 nM.

With COC(=O)N[C@@H](C(=O)N1CCC[C@H]1C(=O)Nc1ccc(-c2ccc(NC(=O)[C@@H]3CCCN3C(=O)[C@H](NC(=O)OC)c3ccccc3)cc2C(F)(F)F)c(C(F)(F)F)c1)c1ccccc1 (stereo in doubt; form 1) [listing 2 of 2 here] the Activity (Hepatitis C virus [11]) was “Active”.

In the case of COC(=O)N[C@H](C(=O)N1CCC[C@H]1c1ncc(-c2ccc(-c3ccc(-c4cnc([C@@H]5CCCN5C(=O)[C@@H](NC(=O)OC)C(C)C)[nH]4)cc3)cc2)[nH]1)C(C)C, the inhibition (Hepatitis C virus [12]) is reported as “Active” and the inhibition (Hepatitis C virus [13]) is reported as “Active”.

For COC(=O)N[C@@H](C(=O)N1CC(=O)C[C@H]1C(=O)Nc1ccc(-c2ccc(NC(=O)[C@@H]3CC(=O)CN3C(=O)[C@H](NC(=O)OC)c3ccccc3)cc2)cc1)c1ccccc1, the EC50 (Hepatitis C virus [1]; [14]) was 0.26 nM, the EC50 (Hepatitis C virus [2]; [15]) was 0.044 nM and the CC50 [3] was greater than 25000 nM.

In the case of COC(=O)N[C@@H](C(=O)N1CCC[C@H]1C(=O)Nc1ccc(-c2ccc(NC(=O)[C@@H]3CCCN3C(=O)[C@H](NC(=O)OC)c3ccccc3)cc2F)c(F)c1)c1ccccc1, the EC50 (Hepatitis C virus [1]; [14]) is reported as 0.16 nM, the EC50 (Hepatitis C virus [2]; [15]) is reported as 0.005 nM and the CC50 [3] is reported as greater than 25000 nM. For the same compound, the inhibition at 10 µM (hERG (KCNH2)) was less than 1%, the remaining at 0.5 h, 100 µM [4] was 65% and the remaining at 1 h, 100 µM [5] was 61%. For the same compound, the remaining at 2 h, 100 µM [6] was 63%, the remaining at 0.5 h, 1 µM [7] was 97% and the EC50 (Cytochrome P450 1A2) was greater than 100000 nM. The EC50 (Cytochrome P450 2C9) was 87.7 nM, the EC50 (Cytochrome P450 2D6) was 4940 nM and the EC50 (Cytochrome P450 2C19) was 724 nM. It also gave an EC50 (Cytochrome P450 3A4) of 2460 nM, a half-life [8] of 2.34 h and a bioavailability [9] of 3.12%. The half-life [10] was 0.88 h.

In the case of O=[N+]([O-])c1ccc2c(c1)Cc1ccccc1-2 [2-NITROFLUORENE], the “fold change (FC)” value (Salmonella typhimurium) is reported as 10.2.
